Reference: ChEMBL document CHEMBL3227917, “Structure-activity relationships of dimeric Catharanthus alkaloids. 2. Experimental antitumor activities of N-substituted deacetylvinblastine amide (vindesine) sulfates” (J Med Chem, 1979)

Legend:
[1] = Antitumor activity against mouse Ridgway osteogenic sarcoma allografted in AKR mouse assessed as tumor growth inhibition at 0.20 mg/kg, ip administered daily for 8 to 10 days compound treatment commenced 8 days after tumor implantation; type: functional; conditions: route intraperitoneal, read-out: TGI
[2] = Antitumor activity against mouse Ridgway osteogenic sarcoma allografted in AKR mouse assessed as tumor growth inhibition at 0.40 mg/kg, ip administered daily for 8 to 10 days compound treatment commenced 8 days after tumor implantation; type: functional; conditions: route intraperitoneal, read-out: TGI
[3] = Antitumor activity against mouse Gardner lymphosarcoma allografted in C3H mouse assessed as tumor growth inhibition at 0.40 mg/kg, ip administered daily for 8 to 10 days; type: functional; conditions: route intraperitoneal, read-out: TGI
Procedure, shortened: (§1)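 Gardner lymphosarcoma in C3H mice; sulfate salts unless noted, given ip daily for 8–10 days, treatment starting 8 days after tumor implantation. Tumor growth inhibition scored as –, 0–25%; +, 26–50%; ++, 51–75%; +++, 76–100%; T, lethal to ≥5 of 10 animals per group. Average of one or more tests.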

[4] = Antitumor activity against mouse Gardner lymphosarcoma allografted in C3H mouse assessed as tumor growth inhibition at 0.20 mg/kg, ip administered daily for 8 to 10 days; type: functional; conditions: route intraperitoneal, read-out: TGI; procedure, shortened: as §1
Mus musculus [5] = assay: Toxicity in C3H mouse allografted with mouse Gardner lymphosarcoma assessed as lethality at 0.40 mg/kg, ip administered daily for 8 to 10 days; type: organism-based; design: dose 0.4 mg/kg, route intraperitoneal; conditions: in vivo, 0.4 mg/kg
Procedure, shortened: (§2)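 Tumor-bearing mice given sulfate salts ip daily for 8–10 days; values are the average of one or more tests. Toxic means lethal to ≥5 of 10 animals per group.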

[6] = Antitumor activity against mouse Gardner lymphosarcoma allografted in C3H mouse assessed as tumor growth inhibition at 0.10 mg/kg, ip administered daily for 8 to 10 days; type: functional; conditions: route intraperitoneal, read-out: TGI; procedure, shortened: as §1
Mus musculus [7] = assay: Toxicity in AKR mouse allografted with mouse Ridgway osteogenic sarcoma assessed as lethality at 0.40 mg/kg, ip administered daily for 8 to 10 days compound treatment commenced 8 days after tumor implantation; type: organism-based; design: dose 0.4 mg/kg, route intraperitoneal; conditions: in vivo, 0.4 mg/kg; procedure, shortened: as §2
[8] = Antitumor activity against mouse Gardner lymphosarcoma allografted in C3H mouse assessed as tumor growth inhibition at 0.05 mg/kg, ip administered daily for 8 to 10 days; type: functional; conditions: route intraperitoneal, read-out: TGI; procedure, shortened: as §1
B16 [9] = assay: Antitumor activity against mouse B16 cells allografted in C57BL/6 mouse assessed as prolongation of host survival at 0.60 mg/kg, ip administered on days 1,5 and 9; type: functional; conditions: route intraperitoneal
Procedure, shortened: (§3)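 B16 melanoma cells (10⁶ inoculum) implanted ip in C57BL/6 mice; groups of 10. Sulfate salts unless noted, given ip on days 1, 5 and 9. Single test. Survival prolongation is expressed as percent versus controls, with survivors counted on day 60. Toxic means deaths of ≥5 of 10 animals before the first control death.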

B16 [10] = assay: Antitumor activity against mouse B16 cells allografted in C57BL/6 mouse assessed as prolongation of host survival at 0.90 mg/kg, ip administered on days 1,5 and 9; type: functional; conditions: route intraperitoneal; procedure, shortened: as §3
B16 [11] = assay: Antitumor activity against mouse B16 cells allografted in C57BL/6 mouse assessed as prolongation of host survival at 1.20 mg/kg, ip administered on days 1,5 and 9; type: functional; conditions: route intraperitoneal; procedure, shortened: as §3
CHO [12] = assay: Mitotic arrest in CHO cells assessed as increase in cell accumulation at 0.002 ug/ml; type: functional, Cricetulus griseus
Procedure, shortened: (§4)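 Chinese hamster ovary cells in tissue culture, scored for mitotic arrest as increase in cells in mitotic arrest over control: +++, 40–50%; ++, 15–40%; +, 10–15%; ±, 7–10%; –, 3–7%. Cytotoxicity noted separately.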

CHO [13] = assay: Mitotic arrest in CHO cells assessed as increase in cell accumulation at 0.02 ug/ml; type: functional, Cricetulus griseus; procedure, shortened: as §4
CHO [14] = assay: Mitotic arrest in CHO cells assessed as increase in cell accumulation at 0.2 ug/ml; type: functional, Cricetulus griseus; procedure, shortened: as §4

| Structure (SMILES) | inhibition in vivo at 0.2 mg/kg [1] [%] | inhibition in vivo at 0.4 mg/kg [3] [%] | inhibition in vivo at 0.2 mg/kg [4] [%] | Activity (Mus musculus [5]) | inhibition in vivo at 0.1 mg/kg [6] [%] | inhibition in vivo at 0.05 mg/kg [8] [%] | other results |
| --- | --- | --- | --- | --- | --- | --- | --- |
| CCCCCCNC(=O)[C@@]1(O)[C@H](O)[C@]2(CC)C=CCN3CC[C@@]4(c5cc([C@@]6(C(=O)OC)C[C@@H]7CN(CCc8c6[nH]c6ccccc86)C[C@](O)(CC)C7)c(OC)cc5N(C)[C@@H]14)[C@@H]32 | 0 | 0 | 26 | – | – | – | inhibition in vivo at 0.4 mg/kg [2]: 0% |
| CC[C@]1(O)C[C@H]2CN(CCc3c([nH]c4ccccc34)[C@@](C(=O)OC)(c3cc4c(cc3OC)N(C)[C@H]3[C@@](O)(C(=O)NC5CCCCC5)[C@H](O)[C@]5(CC)C=CCN6CC[C@]43[C@@H]65)C2)C1 | 26 | 26 | 0 | – | – | – | inhibition in vivo at 0.4 mg/kg [2]: 51% |
| C=CCNC(=O)[C@@]1(O)[C@H](O)[C@]2(CC)C=CCN3CC[C@@]4(c5cc([C@@]6(C(=O)OC)C[C@@H]7CN(CCc8c6[nH]c6ccccc86)C[C@](O)(CC)C7)c(OC)cc5N(C)[C@@H]14)[C@@H]32.O=S(=O)(O)O | – | – | 76 | Toxic | 0 | – | – |
| C#CCNC(=O)[C@@]1(O)[C@H](O)[C@]2(CC)C=CCN3CC[C@@]4(c5cc([C@@]6(C(=O)OC)C[C@@H]7CN(CCc8c6[nH]c6ccccc86)C[C@](O)(CC)C7)c(OC)cc5N(C)[C@@H]14)[C@@H]32.O=S(=O)(O)O | – | – | 76 | Toxic | 51 | – | – |
| CC[C@]1(O)C[C@H]2CN(CCc3c([nH]c4ccccc34)[C@@](C(=O)OC)(c3cc4c(cc3OC)N(C)[C@H]3[C@@](O)(C(=O)N5CCCC5)[C@H](O)[C@]5(CC)C=CCN6CC[C@]43[C@@H]65)C2)C1.O=S(=O)(O)O | 51 | – | 0 | Toxic | – | – | Activity (Mus musculus [7]): Toxic |
| CC[C@]1(O)C[C@H]2CN(CCc3c([nH]c4ccccc34)[C@@](C(=O)OC)(c3cc4c(cc3OC)N(C)[C@H]3[C@@](O)(C(=O)NCCC#N)[C@H](O)[C@]5(CC)C=CCN6CC[C@]43[C@@H]65)C2)C1 | – | 76 | 76 | – | 0 | 0 | – |
| CC[C@]1(O)C[C@H]2CN(CCc3c([nH]c4ccccc34)[C@@](C(=O)OC)(c3cc4c(cc3OC)N(C)[C@H]3[C@@](O)(C(=O)NCC(O)CO)[C@H](O)[C@]5(CC)C=CCN6CC[C@]43[C@@H]65)C2)C1 (stereo partly drawn) | 26 | 51 | 26 | – | – | – | inhibition in vivo at 0.4 mg/kg [2]: 76% |
| CC[C@]1(O)C[C@H]2CN(CCc3c([nH]c4ccccc34)[C@@](C(=O)OC)(c3cc4c(cc3OC)N(C)[C@H]3[C@@](O)(C(=O)NCCOC(C)=O)[C@H](O)[C@]5(CC)C=CCN6CC[C@]43[C@@H]65)C2)C1.O=S(=O)(O)O | 76 | – | 76 | Toxic | 51 | 26 | Activity (Mus musculus [7]): Toxic |
| CCCC(=O)OCCNC(=O)[C@@]1(O)[C@H](O)[C@]2(CC)C=CCN3CC[C@@]4(c5cc([C@@]6(C(=O)OC)C[C@@H]7CN(CCc8c6[nH]c6ccccc86)C[C@](O)(CC)C7)c(OC)cc5N(C)[C@@H]14)[C@@H]32.O=S(=O)(O)O | 76 | – | 76 | Toxic | 51 | 0 | Activity (Mus musculus [7]): Toxic |
| CCCCCCCCCCCCCCCCCC(=O)OCCNC(=O)[C@@]1(O)[C@H](O)[C@]2(CC)C=CCN3CC[C@@]4(c5cc([C@@]6(C(=O)OC)C[C@@H]7CN(CCc8c6[nH]c6ccccc86)C[C@](O)(CC)C7)c(OC)cc5N(C)[C@@H]14)[C@@H]32 | – | 76 | 51 | – | 0 | 0 | – |
| CC[C@]1(O)C[C@H]2CN(CCc3c([nH]c4ccccc34)[C@@](C(=O)OC)(c3cc4c(cc3OC)N(C)[C@H]3[C@@](O)(C(=O)NCCSC(c5ccccc5)(c5ccccc5)c5ccccc5)[C@H](O)[C@]5(CC)C=CCN6CC[C@]43[C@@H]65)C2)C1 | – | 0 | 0 | – | 0 | – | survival at 0.6 mg/kg (B16 [9]): 0%; survival at 0.9 mg/kg (B16 [10]): 1%; survival at 1.2 mg/kg (B16 [11]): 4% |
| CC[C@]1(O)C[C@H]2CN(CCc3c([nH]c4ccccc34)[C@@](C(=O)OC)(c3cc4c(cc3OC)N(C)[C@H]3[C@@](O)(C(=O)NCCSC(c5ccc(OC)cc5)(c5ccc(OC)cc5)c5ccc(OC)cc5)[C@H](O)[C@]5(CC)C=CCN6CC[C@]43[C@@H]65)C2)C1 | – | 0 | 0 | – | 0 | – | survival at 0.6 mg/kg (B16 [9]): 16%; survival at 0.9 mg/kg (B16 [10]): 28%; survival at 1.2 mg/kg (B16 [11]): 35% |
| CC[C@]1(O)C[C@H]2CN(CCc3c([nH]c4ccccc34)[C@@](C(=O)OC)(c3cc4c(cc3OC)N(C)[C@H]3[C@@](O)(C(=O)NCCSSCCNC(C)=O)[C@H](O)[C@]5(CC)C=CCN6CC[C@]43[C@@H]65)C2)C1 | – | 51 | 0 | – | 0 | – | survival at 0.6 mg/kg (B16 [9]): 93%; survival at 0.9 mg/kg (B16 [10]): 118%; survival at 1.2 mg/kg (B16 [11]): 127% |
| CC[C@]1(O)C[C@H]2CN(CCc3c([nH]c4ccccc34)[C@@](C(=O)OC)(c3cc4c(cc3OC)N(C)[C@H]3[C@@](O)(C(=O)NCC=O)[C@H](O)[C@]5(CC)C=CCN6CC[C@]43[C@@H]65)C2)C1 | – | 76 | 76 | – | 26 | 0 | – |
| CC[C@]1(O)C[C@H]2CN(CCc3c([nH]c4ccccc34)[C@@](C(=O)OC)(c3cc4c(cc3OC)N(C)[C@H]3[C@@](O)(C(=O)NCC(OC)OC)[C@H](O)[C@]5(CC)C=CCN6CC[C@]43[C@@H]65)C2)C1.O=S(=O)(O)O | – | – | 76 | Toxic | 76 | 0 | – |
| CC[C@]1(O)C[C@H]2CN(CCc3c([nH]c4ccccc34)[C@@](C(=O)OC)(c3cc4c(cc3OC)N(C)[C@H]3[C@@](O)(C(=O)NCCC(=N)OC)[C@H](O)[C@]5(CC)C=CCN6CC[C@]43[C@@H]65)C2)C1 | – | 0 | 0 | – | 0 | 0 | – |
| CC[C@]1(O)C[C@H]2CN(CCc3c([nH]c4ccccc34)[C@@](C(=O)OC)(c3cc4c(cc3OC)N(C)[C@H]3[C@@](O)(C(=O)NCCc5ccc(O)cc5)[C@H](O)[C@]5(CC)C=CCN6CC[C@]43[C@@H]65)C2)C1 | – | 26 | 0 | – | 0 | – | survival at 0.6 mg/kg (B16 [9]): 125%; survival at 0.9 mg/kg (B16 [10]): 152%; survival at 1.2 mg/kg (B16 [11]): 190% |
| CC[C@]1(O)C[C@H]2CN(CCc3c([nH]c4ccccc34)[C@@](C(=O)OC)(c3cc4c(cc3OC)N(C)[C@H]3[C@@](O)(C(=O)NCCc5ccc(O)c(O)c5)[C@H](O)[C@]5(CC)C=CCN6CC[C@]43[C@@H]65)C2)C1 | – | 26 | 0 | – | 0 | – | survival at 0.6 mg/kg (B16 [9]): 28%; survival at 0.9 mg/kg (B16 [10]): 128%; survival at 1.2 mg/kg (B16 [11]): 154% |
| CC[C@]1(O)C[C@H]2CN(CCc3c([nH]c4ccccc34)[C@@](C(=O)OC)(c3cc4c(cc3OC)N(C)[C@H]3[C@@](O)(C(=O)OC)[C@H](O)[C@]5(CC)C=CCN6CC[C@]43[C@@H]65)C2)C1 | – | – | – | – | – | – | Activity (CHO [12]): 3%; Activity (CHO [13]): 40% |
| COc1cc2c(c(OC)c1OC)-c1ccc(OC)c(=O)cc1[C@@H](NC(C)=O)CC2 [COLCHICINE] | – | – | – | – | – | – | Activity (CHO [14]): 15%; Activity (CHO [13]): 3% |
